# Results from ChEMBL document CHEMBL1139764, “Design, synthesis, and structure-activity relationship studies of new phenolic DNA gyrase inhibitors” (2007).
# Experiments:
# [1] = test system: Escherichia coli; test: Inhibition of Escherichia coli D110 DNA gyrase after 30 mins by supercoiling assay
# [2] = test system: Staphylococcus aureus; test: Antibacterial activity against Staphylococcus aureus ATCC 25923 by twofold agar dilution method; assay type: functional
# Outline: (§1)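 MIC read as lowest inhibitory level in twofold serial dilutions in Müller–Hinton agar; each spot inoculated with 10^4 CFU.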
# [3] = test system: Staphylococcus aureus; test: Antibacterial activity against methicillin and quinolones-resistant Staphylococcus aureus Smith QR54 by twofold agar dilution method; assay type: functional; outline: as §1
# [4] = test system: Staphylococcus aureus; test: Antibacterial activity against novobiocin R144I-resistant Staphylococcus aureus ATCC 25923 by agar dilution method; assay type: functional; outline: as §1
# [5] = test system: Staphylococcus epidermidis; test: Antibacterial activity against Staphylococcus epidermidis ATCC 14990 by twofold agar dilution method; assay type: functional
# Outline: (§2)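 Twofold serial dilutions in Müller–Hinton agar with an inoculum of 10^4 CFU per spot. The read-out is the minimal inhibitory concentration (MIC).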
# [6] = test system: Staphylococcus aureus; test: Antibacterial activity against erythromycin, methicillin and trimethoprim-resistant Staphylococcus aureus Smith 744 by twofold agar dilution method; assay type: functional; outline: as §1
# [7] = test system: Streptococcus pyogenes; test: Antibacterial activity against Streptococcus pyogenes beta-15 by agar dilution method; assay type: functional; outline: as §2
# [8] = test system: Enterococcus faecium; test: Antibacterial activity against ampicillin, trimethoprim and vancomycin-resistant Enterococcus faecium vanA E23-8 by twofold agar dilution method; assay type: functional; outline: as §1
# [9] = test system: Staphylococcus aureus; test: Antibacterial activity against Staphylococcus aureus Smith by twofold agar dilution method; assay type: functional; outline: as §1
smiles,measurement,setting,value
COC(=O)CCSC1c2c(O)cc(OC)c(C)c2C(=O)N1c1ccc(OC)cc1 (centres undefined),Activity,[1],0.5 µg/mL
COc1ccc(N2C(=O)c3c(C)c(OC)cc(O)c3C2c2ccc(C)o2)cc1 (centres undefined),Activity,[1],> 63 µg/mL
COc1cc(O)c2c(c1Br)C(=O)N1c3ccc(C)cc3COC21 (centres undefined),MIC,[2],8 µg/mL
same,MIC,[3],8 µg/mL
same,MIC,[4],4 µg/mL
same,MIC,[5],2 µg/mL
same,MIC,[6],8 µg/mL
same,Activity,[1],0.25 µg/mL
same,MIC,[7],16 µg/mL
same,MIC,[8],> 32 µg/mL
same,MIC,[9],8 µg/mL
N#Cc1ccc(NCc2cc(Cl)ccc2O)cc1,Activity,[1],2 µg/mL
COc1cc(O)c2c(c1C)C(=O)N(c1cccc(C(=O)O)c1)C2,Activity,[1],8 µg/mL
Oc1ccc(CNc2ccc(Cl)cc2)c(O)c1,Activity,[1],16 µg/mL
COC(=O)c1c(C)c(OC)cc(O)c1CNc1ccc(Cl)c(Cl)c1,Activity,[1],2 µg/mL
COc1ccc(N2C(=O)c3c(C)c(OC)cc(O)c3C2c2ccco2)cc1 (centres undefined),Activity,[1],> 63 µg/mL
COc1cc(O)c2c(c1C)C(=O)N1c3cccnc3COC21 (centres undefined),MIC,[2],1 µg/mL
same,MIC,[3],1 µg/mL
same,MIC,[4],0.5 µg/mL
same,MIC,[5],0.5 µg/mL
same,MIC,[6],2 µg/mL
same,Activity,[1],0.13 µg/mL
same,MIC,[7],32 µg/mL
same,MIC,[8],> 32 µg/mL
same,MIC,[9],1 µg/mL
COc1ccc(N2C(=O)c3c(C)c(OC)cc(O)c3C2C(Cl)C(C)=O)cc1 (centres undefined),Activity,[1],63 µg/mL
COc1cc(O)c2c(c1C)C(=O)N1c3cc4c(cc3C(=O)CC21)OCO4 (centres undefined),MIC,[2],> 32 µg/mL
same,MIC,[5],32 µg/mL
same,Activity,[1],1 µg/mL
same,MIC,[7],> 32 µg/mL
same,MIC,[8],> 32 µg/mL
same,MIC,[9],> 32 µg/mL
COc1cc(O)c2c(c1C)C(=O)N1c3ccc(Cl)cc3CC[C@H]21,MIC,[2],> 32 µg/mL
same,MIC,[3],32 µg/mL
same,MIC,[4],16 µg/mL
same,MIC,[5],32 µg/mL
same,Activity,[1],0.25 µg/mL
same,MIC,[7],> 32 µg/mL
same,MIC,[8],> 32 µg/mL
same,MIC,[9],> 32 µg/mL
COc1cc(O)c2c(c1C)C(=O)N(c1cccc(N)c1)C2,Activity,[1],2 µg/mL
C=CCC1c2c(O)cc(OC)c(C)c2C(=O)N1c1ccc(OC)cc1 (centres undefined),Activity,[1],2 µg/mL
COc1cc(O)c2c(c1Br)C(=O)N1c3ccccc3COC21 (centres undefined),MIC,[2],2 µg/mL
same,MIC,[3],2 µg/mL
same,MIC,[4],2 µg/mL
same,MIC,[5],> 2 µg/mL
same,MIC,[6],4 µg/mL
same,Activity,[1],0.5 µg/mL
same,MIC,[7],8 µg/mL
same,MIC,[8],> 32 µg/mL
same,MIC,[9],2 µg/mL
COc1cc(O)c2c(c1C)C(=O)N(c1ccc(S(N)(=O)=O)cc1)C2,Activity,[1],1 µg/mL
COc1ccc(N2C(=O)c3c(C)c(OC)cc(O)c3C2c2ccc(CC#N)s2)cc1 (centres undefined),Activity,[1],36 µg/mL
Oc1cccc(CNc2ccc(Cl)cc2)c1O,Activity,[1],16 µg/mL
COc1cc(O)c2c(c1C)C(=O)N(c1cccnc1)C2,Activity,[1],2 µg/mL
COC(=O)c1c(C)c(OC)cc(O)c1CNc1ccc2ncccc2c1,Activity,[1],8 µg/mL
COc1ccc(N2C(=O)c3c(C)c(OC)cc(O)c3C2c2ccc(CS)o2)cc1 (centres undefined),Activity,[1],> 63 µg/mL
Oc1c(Cl)cc(Cl)cc1CNc1ccc(Cl)cc1,Activity,[1],16 µg/mL
COc1ccc(N2C(=O)c3c(C)c(OC)cc(O)c3C2Sc2ncc[nH]2)cc1 (centres undefined),Activity,[1],4 µg/mL
COc1cc(O)c2c(c1C)C(=O)N(c1ccc(Cl)c(Cl)c1)C2,Activity,[1],4 µg/mL
COc1ccc(N2C(=O)c3c(C)c(OC)cc(O)c3C2Sc2ncccn2)cc1 (centres undefined),Activity,[1],4 µg/mL
COc1cc(O)c2c(c1C)C(=O)N1c3ccc(C)cc3COC21 (centres undefined),MIC,[2],32 µg/mL
same,MIC,[3],16 µg/mL
same,MIC,[4],16 µg/mL
same,MIC,[5],2 µg/mL
same,MIC,[6],32 µg/mL
same,Activity,[1],0.25 µg/mL
same,MIC,[7],> 32 µg/mL
same,MIC,[8],> 32 µg/mL
same,MIC,[9],16 µg/mL
COc1ccc2c(c1)CC[C@@H]1c3c(O)cc(OC)c(C)c3C(=O)N21,MIC,[2],32 µg/mL
same,MIC,[3],16 µg/mL
same,MIC,[4],8 µg/mL
same,MIC,[5],< 2 µg/mL
same,MIC,[6],> 32 µg/mL
same,Activity,[1],0.5 µg/mL
same,MIC,[7],> 32 µg/mL
same,MIC,[8],> 32 µg/mL
same,MIC,[9],16 µg/mL
COc1ccc(N2C(=O)c3c(C)c(OC)cc(O)c3C2CCO)cc1 (centres undefined),Activity,[1],4 µg/mL
CCCCSC1c2c(O)cc(OC)c(C)c2C(=O)N1c1ccc(OC)cc1 (centres undefined),Activity,[1],16 µg/mL
COc1ccc2c(c1)[C@@H](O)C[C@@H]1c3c(O)cc(OC)c(C)c3C(=O)N21,MIC,[2],> 32 µg/mL
same,MIC,[3],16 µg/mL
same,MIC,[4],16 µg/mL
same,MIC,[5],32 µg/mL
same,MIC,[6],> 32 µg/mL
same,Activity,[1],0.5 µg/mL
same,MIC,[7],> 32 µg/mL
same,MIC,[8],> 32 µg/mL
same,MIC,[9],32 µg/mL
Oc1ccc(Cl)cc1CNc1cc(Cl)cc(Cl)c1,Activity,[1],4 µg/mL
Oc1ccc(Br)cc1CNc1ccc(Cl)cc1,Activity,[1],16 µg/mL
COc1cc(O)c2c(c1C)C(=O)N1c3ccc(Cl)cc3[C@@H](O)C[C@H]21,MIC,[2],8 µg/mL
same,MIC,[3],8 µg/mL
same,MIC,[4],4 µg/mL
same,MIC,[5],8 µg/mL
same,MIC,[6],16 µg/mL
same,Activity,[1],1 µg/mL
same,MIC,[7],32 µg/mL
same,MIC,[8],> 32 µg/mL
same,MIC,[9],4 µg/mL
COc1ccc(N2C(=O)c3c(C)c(OC)cc(O)c3C2OC)cc1 (centres undefined),Activity,[1],16 µg/mL
COC(=O)c1c(C)c(OC)cc(O)c1CNc1cccc(Cl)c1,Activity,[1],4 µg/mL
COc1cc(O)c2c(c1C)C(=O)N(c1ccc3ncccc3c1)C2,Activity,[1],1 µg/mL
COC(=O)c1c(C)c(OC)cc(O)c1CNc1cc(Cl)cc(Cl)c1,Activity,[1],4 µg/mL
NS(=O)(=O)c1ccc(NCc2cc(Cl)ccc2O)cc1,Activity,[1],63 µg/mL
COc1cc(O)c2c(c1C)C(=O)N(c1ccc3[nH]ncc3c1)C2,Activity,[1],1 µg/mL
COc1ccc(N2C(=O)c3c(C)c(OC)cc(O)c3C2CC=O)cc1 (centres undefined),Activity,[1],31 µg/mL
COC(=O)c1c(C)c(OC)cc(O)c1CNc1ccc(Cl)cc1,Activity,[1],16 µg/mL
CO[C@@H]1[C@@H](OC(N)=O)[C@@H](O)[C@H](Oc2ccc3c(O)c(NC(=O)c4ccc(O)c(CC=C(C)C)c4)c(=O)oc3c2C)OC1(C)C [NOVOBIOCIN],MIC,[2],0.25 µg/mL
same,MIC,[3],0.12 µg/mL
same,MIC,[4],8 µg/mL
same,MIC,[5],0.12 µg/mL
same,MIC,[6],0.25 µg/mL
same,Activity,[1],0.25 µg/mL
same,MIC,[7],2 µg/mL
same,MIC,[8],8 µg/mL
same,MIC,[9],0.25 µg/mL
Oc1ccc(Cl)cc1CNc1ccc(Cl)cc1,MIC,[2],16 µg/mL
same,MIC,[3],16 µg/mL
same,MIC,[4],16 µg/mL
same,MIC,[5],16 µg/mL
same,MIC,[6],16 µg/mL
same,Activity,[1],5 µg/mL
same,MIC,[7],16 µg/mL
same,MIC,[8],16 µg/mL
same,MIC,[9],16 µg/mL
COc1cc(O)c2c(c1C)C(=O)N1c3c(C)cccc3COC21 (centres undefined),MIC,[2],32 µg/mL
same,MIC,[3],16 µg/mL
same,MIC,[4],16 µg/mL
same,MIC,[5],2 µg/mL
same,MIC,[6],> 32 µg/mL
same,Activity,[1],0.5 µg/mL
same,MIC,[7],> 32 µg/mL
same,MIC,[8],> 32 µg/mL
same,MIC,[9],32 µg/mL
Oc1ccc(Cl)cc1CNc1cccc(Cl)c1,Activity,[1],8 µg/mL
COc1cc(O)c2c(c1C)C(=O)N(c1cnc3ccccc3c1)C2,Activity,[1],0.5 µg/mL
COc1cc(O)c2c(c1C)C(=O)N1c3ccccc3COC21 (centres undefined),MIC,[2],> 32 µg/mL
same,MIC,[5],> 32 µg/mL
same,Activity,[1],0.5 µg/mL
same,MIC,[7],> 32 µg/mL
same,MIC,[8],> 32 µg/mL
same,MIC,[9],> 32 µg/mL
COc1ccc(N2C(=O)c3c(C)c(OC)cc(O)c3C2CC(C)=O)cc1 (centres undefined),Activity,[1],> 63 µg/mL
COc1cc(O)c2c(c1C)C(=O)N(c1cccc(CC(=O)O)c1)C2,Activity,[1],2 µg/mL
COc1ccc(N2C(=O)c3c(C)c(OC)cc(O)c3C2Sc2ccc(C)cc2)cc1 (centres undefined),Activity,[1],31 µg/mL
COc1ccc(N2C(=O)c3c(C)c(OC)cc(O)c3C2c2[nH]c3ccccc3c2C)cc1 (centres undefined),Activity,[1],> 63 µg/mL
COc1ccc(N2Cc3c(O)cc(OC)c(C)c3C2=O)cc1,Activity,[1],8 µg/mL
